Assay [1] concerns the target Dual specificity mitogen-activated protein kinase kinase; MEK1/2 (Homo sapiens) (UniProt P36507+Q02750). As to the kind of experiment: Inhibition of MEK1/2 in human NCI-H1975 cells assessed as blocking of MEK1/2 pulldown at 1 uM in presence of TL13-68 incubated for 2 hrs by Western blot analysis. Format: cell-based. The gist of the method:
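H1975 or HCC827 cells treated with 1 μM compound or DMSO for 2 h, rinsed twice in cold PBS, and lysed in M-PER with protease/phosphatase inhibitors. Lysate rocked overnight at 4 °C with 1 μM TL13-68, then streptavidin pulldown with five cold washes. Bound kinases detected by Western blot. Two independent experiments.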
For orientation: In western blotting, separated proteins are transferred to a membrane and probed.

Assay [2] concerns the target RAC-alpha serine/threonine-protein kinase (Homo sapiens) (UniProt P31749). Description: Binding affinity to wild-type human partial length AKT1 expressed in bacterial expression system assessed as residual binding level at 1 uM by Kinomescan method relative to control.
Assay [3] concerns the target Calcium/calmodulin-dependent protein kinase kinase 2 (Homo sapiens) (UniProt Q96RR4). As to the kind of experiment: Binding affinity to wild-type human partial length CAMKK2 (D65 to V471 residues) expressed in bacterial expression system assessed as residual binding level at 1 uM by Kinomescan method relative to control.
For assay [4], the target named is Discoidin domain-containing receptor 2 (Homo sapiens) (UniProt Q16832). As to the kind of experiment: Binding affinity to wild-type human partial length DDR2 (V555 to E855 residues) expressed in mammalian expression system assessed as residual binding level at 1 uM by Kinomescan method relative to control. In a few lines: (§1)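 Active-site-directed competition binding panel of 468 kinases (KinomeScan), compound at 1 μM. The read-out is kinase remaining bound, given as a percentage of the DMSO control. […]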

The target of assay [5] is Ephrin type-A receptor 1 (Homo sapiens) (UniProt P21709). Description: Binding affinity to wild-type human partial length EPHA1 (V588 to I913 residues) expressed in bacterial expression system assessed as residual binding level at 1 uM by Kinomescan method relative to control.
In assay [6] the target is Ephrin type-B receptor 2 (Homo sapiens) (UniProt P29323). As to the kind of experiment: Binding affinity to wild-type human partial length EPHB2 (I597 to L902 residues) expressed in bacterial expression system assessed as residual binding level at 1 uM by Kinomescan method relative to control. The gist of the method:
as §1

Assay [7] has as its target Ephrin type-B receptor 4 (Homo sapiens) (UniProt P54760). Description: Binding affinity to wild-type human partial length EPHB4 (H585 to G892 residues) expressed in bacterial expression system assessed as residual binding level at 1 uM by Kinomescan method relative to control.
Assay [8] has as its target Mitogen-activated protein kinase 7 (Homo sapiens) (UniProt Q13164). Description: Binding affinity to wild-type human partial length ERK5 (M1 to A409 residues) expressed in bacterial expression system assessed as residual binding level at 1 uM by Kinomescan method relative to control.
Assay [9] has as its target Receptor-type tyrosine-protein kinase FLT3 (Homo sapiens) (UniProt P36888). As to the kind of experiment: Binding affinity to wild-type human partial length FLT3 (V592 to Y969 residues) expressed in bacterial expression system assessed as residual binding level at 1 uM by Kinomescan method relative to control.
The subject of assay [10] is Receptor-type tyrosine-protein kinase FLT3 (Homo sapiens), P36888 [D835V]. As to the kind of experiment: Binding affinity to human partial length FLT3 D835V mutant (V592 to Y969 residues) expressed in bacterial expression system assessed as residual binding level at 1 uM by Kinomescan method relative to control. In a few lines:
(§2)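 KinomeScan active site-directed competition binding panel (468 kinases), compound tested at 1 μM. Result expressed as remaining kinase signal versus DMSO control (percent of control).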

Assay [11] addresses Homeodomain-interacting protein kinase 2 (Homo sapiens) (UniProt Q9H2X6). As to the kind of experiment: Binding affinity to wild-type human partial length HIPK2 (M153 to S564 residues) expressed in mammalian expression system assessed as residual binding level at 1 uM by Kinomescan method relative to control.
Assay [12] deals with Serine/threonine-protein kinase ICK (Homo sapiens) (UniProt Q9UPZ9). Description: Binding affinity to wild-type human partial length ICK (M1 to P314 residues) expressed in mammalian expression system assessed as residual binding level at 1 uM by Kinomescan method relative to control. In a few lines: as §1
In assay [13] the target is Insulin receptor (Homo sapiens) (UniProt P06213). Description: Binding affinity to wild-type human partial length INSR (P997 to E1318 residues) expressed in mammalian expression system assessed as residual binding level at 1 uM by Kinomescan method relative to control.
In assay [14] the test system is Mast/stem cell growth factor receptor Kit (Homo sapiens), P10721 [V559D,T670I]. As to the kind of experiment: Binding affinity to human partial length KIT V559D/T670I double mutant (Y545 to D952 residues) expressed in bacterial expression system assessed as residual binding level at 1 uM by Kinomescan method relative to control. The gist of the method:
as §2

Assay [15] concerns the target Dual specificity mitogen-activated protein kinase kinase 7 (Homo sapiens) (UniProt O14733). As to the kind of experiment: Binding affinity to wild-type human full length MKK7 (M1 to R419 residues) expressed in mammalian expression system assessed as residual binding level at 1 uM by Kinomescan method relative to control. The gist of the method: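 KinomeScan, an active site-directed competition binding panel of 468 kinases. The test compound was at 1 μM. The readout is remaining kinase binding as a percentage of the DMSO control. Scores above 35% were treated as weak binding and not listed.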

For assay [16], the target named is Serine/threonine-protein kinase 26 (Homo sapiens) (UniProt Q9P289). Description: Binding affinity to wild-type human full length MST4 (M1 to P416 residues) expressed in mammalian expression system assessed as residual binding level at 1 uM by Kinomescan method relative to control. In a few lines: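 Active-site-directed competition binding panel (KinomeScan) covering 468 kinases. Test agent was screened at 1 μM. The read-out is the remaining kinase signal expressed relative to a DMSO control. Scores above 35%, taken as weak binding, were not reported.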

For assay [17], the target named is Protein kinase C epsilon type (Homo sapiens) (UniProt Q02156). Description: Binding affinity to wild-type human partial length PRKCE (A378 to P737 residues) expressed in mammalian expression system assessed as residual binding level at 1 uM by Kinomescan method relative to control.
In assay [18] the target is Serine/threonine-protein kinase 16 (Homo sapiens) (UniProt O75716). As to the kind of experiment: Binding affinity to wild-type human partial length STK16 (G11 to I305 residues) expressed in bacterial expression system assessed as residual binding level at 1 uM by Kinomescan method relative to control.
In assay [19] the target is Tyrosine-protein kinase receptor Tie-1 (Homo sapiens) (UniProt P35590). Description: Binding affinity to wild-type human partial length TIE1 (T819 to A1138 residues) expressed in bacterial expression system assessed as residual binding level at 1 uM by Kinomescan method relative to control. In a few lines:
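Active site-directed competition binding panel (KinomeScan, 468 kinases). Test compound at 1 μM. Read-out is kinase binding remaining versus DMSO control, expressed as percent of control. Scores above 35% are treated as weak binding.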

Assay [20] has as its target Tyrosine-protein kinase ZAP-70 (Homo sapiens) (UniProt P43403). Description: Binding affinity to wild-type human partial length ZAP70 (D20 to G299 residues) expressed in mammalian expression system assessed as residual binding level at 1 uM by Kinomescan method relative to control.

Activity calls are given as the source filed them. The rule behind the calls is not given here.

Sequence of Discoidin domain-containing receptor 2 (Homo sapiens) (Q16832 whole entry, the tested form may be a part): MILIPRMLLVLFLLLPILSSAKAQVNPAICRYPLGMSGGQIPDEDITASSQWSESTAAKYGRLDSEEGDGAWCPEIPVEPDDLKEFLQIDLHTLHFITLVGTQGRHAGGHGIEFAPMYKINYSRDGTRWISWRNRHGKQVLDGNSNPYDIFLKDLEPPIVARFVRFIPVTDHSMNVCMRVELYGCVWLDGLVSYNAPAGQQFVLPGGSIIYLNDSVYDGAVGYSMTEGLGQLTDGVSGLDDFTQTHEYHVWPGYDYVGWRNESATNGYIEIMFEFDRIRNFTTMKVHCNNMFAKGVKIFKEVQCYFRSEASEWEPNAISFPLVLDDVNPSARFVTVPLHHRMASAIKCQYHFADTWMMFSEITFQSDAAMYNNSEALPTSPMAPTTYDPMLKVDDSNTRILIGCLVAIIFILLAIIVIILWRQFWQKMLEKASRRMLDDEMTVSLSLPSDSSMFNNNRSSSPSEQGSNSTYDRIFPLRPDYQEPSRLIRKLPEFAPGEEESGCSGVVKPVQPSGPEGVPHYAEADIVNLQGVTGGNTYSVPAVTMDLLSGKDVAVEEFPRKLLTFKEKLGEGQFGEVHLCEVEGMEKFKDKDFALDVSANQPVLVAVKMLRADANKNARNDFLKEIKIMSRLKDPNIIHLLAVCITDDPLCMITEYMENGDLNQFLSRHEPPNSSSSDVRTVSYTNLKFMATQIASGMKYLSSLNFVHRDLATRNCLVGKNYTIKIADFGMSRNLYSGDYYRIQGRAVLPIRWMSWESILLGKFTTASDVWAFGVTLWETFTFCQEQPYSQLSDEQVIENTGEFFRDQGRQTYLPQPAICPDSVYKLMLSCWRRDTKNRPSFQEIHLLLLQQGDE
Sequence of Ephrin type-B receptor 2 (Homo sapiens) (P29323 whole entry, the tested form may be a part): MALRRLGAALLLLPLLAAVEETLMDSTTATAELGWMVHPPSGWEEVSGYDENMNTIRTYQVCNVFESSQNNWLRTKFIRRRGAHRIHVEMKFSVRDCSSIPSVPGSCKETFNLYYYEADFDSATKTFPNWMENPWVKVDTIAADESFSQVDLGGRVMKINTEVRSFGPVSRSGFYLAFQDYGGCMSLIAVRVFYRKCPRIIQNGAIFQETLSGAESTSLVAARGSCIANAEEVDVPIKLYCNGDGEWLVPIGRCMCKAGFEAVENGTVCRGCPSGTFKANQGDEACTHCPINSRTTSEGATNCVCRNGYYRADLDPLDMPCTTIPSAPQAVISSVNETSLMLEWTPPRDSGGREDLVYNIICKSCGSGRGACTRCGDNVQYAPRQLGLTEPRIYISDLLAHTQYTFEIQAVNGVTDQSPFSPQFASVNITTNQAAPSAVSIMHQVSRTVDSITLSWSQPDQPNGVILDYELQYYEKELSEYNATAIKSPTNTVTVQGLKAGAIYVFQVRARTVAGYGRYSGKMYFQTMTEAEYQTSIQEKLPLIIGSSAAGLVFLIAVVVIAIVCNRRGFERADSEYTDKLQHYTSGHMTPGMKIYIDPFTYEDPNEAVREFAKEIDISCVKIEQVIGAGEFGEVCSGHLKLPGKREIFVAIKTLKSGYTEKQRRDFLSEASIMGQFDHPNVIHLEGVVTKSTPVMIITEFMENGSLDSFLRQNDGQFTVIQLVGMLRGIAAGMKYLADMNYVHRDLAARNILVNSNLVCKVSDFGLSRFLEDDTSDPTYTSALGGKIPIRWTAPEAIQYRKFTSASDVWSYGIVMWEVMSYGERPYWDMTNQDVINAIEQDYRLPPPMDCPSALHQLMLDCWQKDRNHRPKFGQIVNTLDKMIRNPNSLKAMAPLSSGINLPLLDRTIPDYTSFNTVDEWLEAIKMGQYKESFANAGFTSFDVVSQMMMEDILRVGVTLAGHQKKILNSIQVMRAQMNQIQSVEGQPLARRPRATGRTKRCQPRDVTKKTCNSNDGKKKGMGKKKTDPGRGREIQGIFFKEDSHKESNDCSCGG
Sequence of Tyrosine-protein kinase ZAP-70 (Homo sapiens) (P43403 whole entry, the tested form may be a part): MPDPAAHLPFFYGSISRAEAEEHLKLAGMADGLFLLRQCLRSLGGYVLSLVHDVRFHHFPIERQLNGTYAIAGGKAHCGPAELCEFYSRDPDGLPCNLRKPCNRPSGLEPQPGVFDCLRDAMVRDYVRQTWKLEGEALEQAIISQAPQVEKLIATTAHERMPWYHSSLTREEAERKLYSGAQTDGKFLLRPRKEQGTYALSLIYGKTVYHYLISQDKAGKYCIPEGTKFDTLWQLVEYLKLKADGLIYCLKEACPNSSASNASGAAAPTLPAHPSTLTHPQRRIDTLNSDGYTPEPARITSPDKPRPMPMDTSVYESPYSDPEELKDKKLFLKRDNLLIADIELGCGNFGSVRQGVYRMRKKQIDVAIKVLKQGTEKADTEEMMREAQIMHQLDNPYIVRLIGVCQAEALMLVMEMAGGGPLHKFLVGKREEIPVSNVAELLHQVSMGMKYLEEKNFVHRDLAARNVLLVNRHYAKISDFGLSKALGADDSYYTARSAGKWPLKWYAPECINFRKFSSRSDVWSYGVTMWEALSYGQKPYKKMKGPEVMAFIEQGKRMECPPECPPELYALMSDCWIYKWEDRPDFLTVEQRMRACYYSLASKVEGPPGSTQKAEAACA
Sequence of RAC-alpha serine/threonine-protein kinase (Homo sapiens) (P31749 whole entry, the tested form may be a part): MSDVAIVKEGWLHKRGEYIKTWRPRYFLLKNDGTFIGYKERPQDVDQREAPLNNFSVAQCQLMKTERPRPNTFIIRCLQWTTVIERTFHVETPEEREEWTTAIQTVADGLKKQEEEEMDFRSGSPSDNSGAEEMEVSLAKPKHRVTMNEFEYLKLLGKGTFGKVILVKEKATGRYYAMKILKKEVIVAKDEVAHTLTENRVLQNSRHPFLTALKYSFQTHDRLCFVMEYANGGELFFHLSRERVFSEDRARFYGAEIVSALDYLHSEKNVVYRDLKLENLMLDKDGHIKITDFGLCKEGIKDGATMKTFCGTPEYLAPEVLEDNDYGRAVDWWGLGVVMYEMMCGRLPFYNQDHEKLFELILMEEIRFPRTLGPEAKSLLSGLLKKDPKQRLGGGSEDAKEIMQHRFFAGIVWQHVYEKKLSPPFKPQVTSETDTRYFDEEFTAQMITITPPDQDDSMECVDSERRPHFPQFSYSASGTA
Sequence of Mast/stem cell growth factor receptor Kit (Homo sapiens), P10721 [V559D,T670I] (P10721 whole entry V559D/T670I, the tested form may be a part): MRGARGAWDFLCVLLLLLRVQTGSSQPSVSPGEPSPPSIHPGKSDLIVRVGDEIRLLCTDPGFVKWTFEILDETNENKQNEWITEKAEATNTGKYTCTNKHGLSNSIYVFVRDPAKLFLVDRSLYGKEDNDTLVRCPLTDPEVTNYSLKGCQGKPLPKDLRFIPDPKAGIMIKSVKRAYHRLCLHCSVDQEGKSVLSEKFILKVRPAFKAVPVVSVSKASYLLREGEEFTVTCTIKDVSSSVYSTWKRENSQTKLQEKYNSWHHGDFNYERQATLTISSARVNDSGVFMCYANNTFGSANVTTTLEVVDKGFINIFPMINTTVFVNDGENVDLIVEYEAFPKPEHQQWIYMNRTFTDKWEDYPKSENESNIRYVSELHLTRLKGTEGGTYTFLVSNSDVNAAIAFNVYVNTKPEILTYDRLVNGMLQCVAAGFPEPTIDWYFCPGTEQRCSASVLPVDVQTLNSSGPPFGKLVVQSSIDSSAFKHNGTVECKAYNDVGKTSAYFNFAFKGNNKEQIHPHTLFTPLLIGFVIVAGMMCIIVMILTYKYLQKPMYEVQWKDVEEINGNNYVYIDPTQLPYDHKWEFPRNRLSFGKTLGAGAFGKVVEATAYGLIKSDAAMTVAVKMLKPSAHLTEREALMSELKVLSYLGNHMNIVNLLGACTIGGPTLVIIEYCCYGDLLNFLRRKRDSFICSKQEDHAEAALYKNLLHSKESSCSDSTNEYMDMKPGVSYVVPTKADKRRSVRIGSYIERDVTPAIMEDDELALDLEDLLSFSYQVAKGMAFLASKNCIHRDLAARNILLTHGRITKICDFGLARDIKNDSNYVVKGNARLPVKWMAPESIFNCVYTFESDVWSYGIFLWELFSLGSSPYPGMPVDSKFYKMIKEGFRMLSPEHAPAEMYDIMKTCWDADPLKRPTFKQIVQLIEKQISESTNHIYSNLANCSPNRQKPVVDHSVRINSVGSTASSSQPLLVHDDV
Sequence of Serine/threonine-protein kinase 26 (Homo sapiens) (Q9P289 2-416 limits assumed): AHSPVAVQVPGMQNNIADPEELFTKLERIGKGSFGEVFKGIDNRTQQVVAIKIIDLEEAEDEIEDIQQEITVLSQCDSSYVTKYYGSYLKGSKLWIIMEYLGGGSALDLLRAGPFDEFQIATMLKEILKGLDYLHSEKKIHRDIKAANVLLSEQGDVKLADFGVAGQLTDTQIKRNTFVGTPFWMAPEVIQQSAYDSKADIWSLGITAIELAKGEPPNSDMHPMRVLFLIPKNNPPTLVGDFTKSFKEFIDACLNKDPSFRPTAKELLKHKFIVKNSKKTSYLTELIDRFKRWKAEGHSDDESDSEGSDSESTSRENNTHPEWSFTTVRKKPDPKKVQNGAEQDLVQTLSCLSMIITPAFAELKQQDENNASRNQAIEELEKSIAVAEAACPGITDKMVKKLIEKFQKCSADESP
Sequence of Serine/threonine-protein kinase ICK (Homo sapiens) (Q9UPZ9 whole entry, the tested form may be a part): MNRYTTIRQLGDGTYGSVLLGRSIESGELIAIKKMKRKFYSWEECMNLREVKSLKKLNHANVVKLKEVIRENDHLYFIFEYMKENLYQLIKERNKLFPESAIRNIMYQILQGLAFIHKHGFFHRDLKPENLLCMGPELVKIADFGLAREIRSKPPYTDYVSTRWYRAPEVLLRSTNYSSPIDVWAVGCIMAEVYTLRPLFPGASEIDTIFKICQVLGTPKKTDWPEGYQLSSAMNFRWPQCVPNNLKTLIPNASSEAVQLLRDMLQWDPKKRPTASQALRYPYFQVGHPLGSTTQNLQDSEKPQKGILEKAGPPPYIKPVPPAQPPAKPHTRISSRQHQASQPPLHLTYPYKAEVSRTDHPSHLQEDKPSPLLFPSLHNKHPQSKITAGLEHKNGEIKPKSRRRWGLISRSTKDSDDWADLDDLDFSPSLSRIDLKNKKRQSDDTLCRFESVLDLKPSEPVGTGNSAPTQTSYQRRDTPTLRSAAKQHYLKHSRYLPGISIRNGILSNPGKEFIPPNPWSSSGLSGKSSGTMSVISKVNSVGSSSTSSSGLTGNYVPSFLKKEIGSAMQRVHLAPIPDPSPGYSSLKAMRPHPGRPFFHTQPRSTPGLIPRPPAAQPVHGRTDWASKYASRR

On to `C=CC(=O)Nc1ccccc1Nc1nc(Nc2ccc(N3CCN(C)CC3)cc2)ncc1C(=O)Nc1c(C)cccc1Cl`, for which the inhibition result in [1] was “inactive”. Besides, the Activity came out at 89% in assay [2]; 100% in assay [3]; 26% in assay [4]; 100% in assay [5]; 59% in [6]; 100% in assay [7]. Besides, the Activity was found to be 92% in assay [8]; 99% in assay [9]; 91% in assay [10]; 100% in [11]; 96% in assay [12]; 100% in assay [13]. The Activity in [14] was 100%; in assay [15], 96%; in [16] it was 85%; in [17] it was 100%; in assay [18] it was 100%; in assay [19], 83%. Also, the Activity in assay [20] worked out at 100%.

Values taken from ChEMBL document CHEMBL4354843, “Structure-Based Design of a Potent and Selective Covalent Inhibitor for SRC Kinase That Targets a P-Loop Cysteine” (J Med Chem, 2020).
